Data from paper PMC3962784 (Journal of medicinal chemistry, 2013).

How the values were obtained:
papain = target: T1, papain (Carica papaya, UniProt P00784); experiment: Papain inhibition kinetics, Suc-LLVY-AMC progress curves; type: biochemical; details: for Papain ki: inhibition rate constant; for Papain ki/Ki: mean ± S.D. of triplicate; for Papain rel (ki/Ki calculated relative to E-64): E-64 = 1
T1 sequence (P00784 134-345): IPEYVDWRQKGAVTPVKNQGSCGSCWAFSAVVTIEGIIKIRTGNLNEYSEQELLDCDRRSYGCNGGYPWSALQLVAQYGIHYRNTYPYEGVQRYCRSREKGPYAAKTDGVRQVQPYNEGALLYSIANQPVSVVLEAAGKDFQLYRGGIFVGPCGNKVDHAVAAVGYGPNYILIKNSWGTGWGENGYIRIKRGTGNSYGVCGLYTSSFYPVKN
Summary of the method: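 Papain (236 pM) in 100 mM NaCl, 50 mM HEPES pH 7.6, 1 mM TCEP with 30 µM Suc-LLVY-AMC and inhibitor at 0.5–50 µM, 30 °C. Organic solvent (acetonitrile/DMSO 1:1) stayed below 2%. AMC release was followed over time at Ex/Em 346/444 nm. Constants came from varied enzyme and inhibitor concentrations, and selectivity from ki/Ki with E-64 as 1.0. Triplicates.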

[1] = target: T2, full length Cal1 (full length porcine calpain) (Sus scrofa, UniProt P35750); experiment: Calpain inhibition kinetics, Suc-LLVY-AMC progress curves; type: biochemical; details: for Calpain1 ki/Ki / Calpain1 ki: full length Cal1; for Calpain1 ki/Ki: mean ± S.D. of triplicate; for Calpain1 ki: inhibition rate constant; for 10^2 × ki/Ki Cal1 / ki/Ki papain: selectivity ratio Cal1 over papain; for Calpain1 rel (ki/Ki calculated relative to E-64): E-64 = 1; for Relative selectivity for inhibition of Cal1 over papain (in words): assessed using ki/Ki
T2 sequence (P35750 1-714): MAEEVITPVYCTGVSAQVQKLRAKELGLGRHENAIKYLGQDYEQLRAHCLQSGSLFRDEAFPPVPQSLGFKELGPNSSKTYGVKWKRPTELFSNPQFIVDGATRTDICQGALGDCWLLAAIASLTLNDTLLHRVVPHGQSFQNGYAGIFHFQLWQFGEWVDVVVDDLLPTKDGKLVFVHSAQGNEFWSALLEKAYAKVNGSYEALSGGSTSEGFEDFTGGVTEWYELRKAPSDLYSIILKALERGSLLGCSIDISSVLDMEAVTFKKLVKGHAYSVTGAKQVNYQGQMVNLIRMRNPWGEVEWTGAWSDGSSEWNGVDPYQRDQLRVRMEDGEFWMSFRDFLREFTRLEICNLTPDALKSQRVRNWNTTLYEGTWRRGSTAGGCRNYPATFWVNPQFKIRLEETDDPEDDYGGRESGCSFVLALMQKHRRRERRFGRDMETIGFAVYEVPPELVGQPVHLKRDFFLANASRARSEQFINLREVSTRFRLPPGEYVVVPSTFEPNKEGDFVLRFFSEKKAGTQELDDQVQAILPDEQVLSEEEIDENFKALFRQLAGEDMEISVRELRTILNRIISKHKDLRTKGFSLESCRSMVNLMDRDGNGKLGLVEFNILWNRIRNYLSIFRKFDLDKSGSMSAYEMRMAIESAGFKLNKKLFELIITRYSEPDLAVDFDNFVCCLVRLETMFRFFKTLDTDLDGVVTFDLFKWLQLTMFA
T2 sequence (P04574 1-266 partner): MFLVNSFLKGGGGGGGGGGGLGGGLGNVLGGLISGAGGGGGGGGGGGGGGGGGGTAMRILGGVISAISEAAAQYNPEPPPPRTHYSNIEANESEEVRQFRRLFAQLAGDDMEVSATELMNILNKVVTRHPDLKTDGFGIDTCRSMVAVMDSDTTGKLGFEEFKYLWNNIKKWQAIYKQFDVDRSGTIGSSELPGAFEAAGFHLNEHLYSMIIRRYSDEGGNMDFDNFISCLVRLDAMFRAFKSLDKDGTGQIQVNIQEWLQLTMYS

[2] = target: recombinant rat Cal1cat (Cal1 catalytic domain) active site Cys (Rattus norvegicus, UniProt P97571); experiment: LC-MS/MS examination of inhibitor modified Cal1cat active site; type: binding; details: co-incubation of Cal1cat (1 μM) with E-64 and 22a, both 5 μM
Chain of recombinant rat Cal1cat (Cal1 catalytic domain) active site Cys (P97571 55-354 limits assumed): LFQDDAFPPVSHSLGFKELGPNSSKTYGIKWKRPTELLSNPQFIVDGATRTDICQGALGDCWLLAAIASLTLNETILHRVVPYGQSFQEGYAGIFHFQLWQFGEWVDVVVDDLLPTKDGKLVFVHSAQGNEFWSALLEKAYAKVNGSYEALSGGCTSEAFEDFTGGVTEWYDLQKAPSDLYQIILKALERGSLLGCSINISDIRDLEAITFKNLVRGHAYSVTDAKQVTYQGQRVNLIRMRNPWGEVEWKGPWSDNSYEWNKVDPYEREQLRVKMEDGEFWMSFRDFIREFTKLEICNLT
Summary of the method: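 Recombinant rat Cal1cat from E. coli (1 μM), activated with CaCl2 (10 mM), co-incubated 20 min with both inhibitors at 5 μM each. Quenched with EDTA, run on SDS-PAGE; band excised, alkylated in-gel with IAA (100 mM, 60 min), trypsin-digested. Ion-trap LC-MS/MS, reverse-phase column, ACN/water with 0.1% formic acid. Semiquantitative EIC of modified peptides against non-active-site IAA-capped peptide internal standard.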

Compound | Papain ki (papain) [s⁻¹] | Papain ki/Ki (papain) [×l0^−4s^−1M^−1] | Calpain1 ki/Ki [1] [×l0^−4 s^−1M^−1] | Calpain1 ki [1] [s⁻¹] | 10^2 × ki/Ki Cal1 / ki/Ki papain [1] | Papain rel (ki/Ki calculated relative to E-64) (papain) | Calpain1 rel (ki/Ki calculated relative to E-64) [1] | Relative selectivity for inhibition of Cal1 over papain (in words) [1] | Competitive modification of Cal1cat active site [2]
CC(C)C[C@H](NC(=O)[C@H]1O[C@@H]1C(=O)O)C(=O)NCCCCN=C(N)N [E-64, L-trans-epoxysuccinyl-leucylamido(4-guanidino)butane, reference compound] | 28.6 | 563 ± 52 | 3.02±0.15 | 0.12 | 0.54 |  |  |  | 
C#Cc1ccc(-c2csc(NC(=O)[C@H](Cc3cscn3)NC(=O)[C@H]3O[C@@H]3C(=O)O)n2)cc1 [compound 32, (2S,3S)-3-((S)-1-(4-(4-ethynylphenyl)thiazol-2-ylamino)-1-oxo-3-(thiazol-4-yl)propan-2-ylcarbamoyl)oxirane-2-carboxylic acid] | 21.6 | 223 ± 2.4 | 3.89±0.41 | 0.14 | 1.74 | 0.40 | 1.3 | show Cal1 selectivity | 
O=C(NCc1cn(-c2ccc(F)cc2)nn1)[C@H](Cc1cscn1)NC(=O)[C@H]1O[C@@H]1C(=O)O [compound 36, (2S,3S)-3-((S)-1-((1-(4-fluorophenyl)-1H-1,2,3-triazol-4-yl)methylamino)-1-oxo-3-(thiazol-4-yl)propan-2-ylcarbamoyl)oxirane-2-carboxylic acid] | 12.7 | 66.2 ±7.4 | 3.31±0.32 | 0.10 | 5.0 | 0.12 | 1.1 | show Cal1 selectivity | 
CC(C)C[C@H](NC(=O)[C@H]1O[C@@H]1C(=O)O)C(=O)Nc1nc(-c2ccc(F)cc2)cs1 [22a, (2S,3S)-3-((S)-1-(4-(4-fluorophenyl)thiazol-2-ylamino)-4-methyl-1-oxopentan-2-ylcarbamoyl)oxirane-2-carboxylic acid] | 17.1 |  |  | 0.16 |  |  |  |  | relatively greater modification by 22a
O=C(Nc1nc(-c2ccc(F)cc2)cs1)[C@H](Cc1cscn1)NC(=O)[C@H]1O[C@@H]1C(=O)O [compound 31, 3-((S)-1-(4-(4-fluorophenyl)thiazol-2-ylamino)-1-oxo-3-(thiazol-4-yl)propan-2-ylcarbamoyl)oxirane-2-carboxylic acid] | 14.8 | 279 ± 47 | 2.96±0.14 | 0.08 | 1.06 | 0.50 | 0.98 | show Cal1 selectivity | 
